{"source": "ChEMBL document CHEMBL1141152", "about": "“Efficient transfection of DNA by liposomes formulated with cationic gemini amphiphiles” (2005)", "format_in_all_cases": "functional, Rattus norvegicus", "key": {"[1]": {"assay": "Percentage survived cells of LA7 cell line done for 6 hr with compound (42.5 uM) in trypan blue exclusion dye test", "procedure,_shortened": "(§1)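 LA7 rat mammary adenocarcinoma cells grown in DMEM with 10% FCS, penicillin/streptomycin, insulin and hydrocortisone (50 ng/mL each). Exposed 6 h to DMPC/cationic amphiphile liposomes (1/1; doubled amphiphile for single-headgroup surfactant), concentrations 425 μM to 8.5 μM; medium then replaced. Viability by Trypan blue exclusion 24 h later, counting unstained cells. Duplicates, at least five times; typical experiment shown.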"}, "[2]": {"assay": "Percentage survived cells of LA7 cell line done for 6 hr with compound (213 uM) in trypan blue exclusion dye test", "procedure,_shortened": "as §1"}, "[3]": {"assay": "Percentage survived cells of LA7 cell line done for 6 hr with compound (21.3 uM) in trypan blue exclusion dye test", "procedure,_shortened": "as §1"}, "[4]": {"assay": "Percentage survived cells of LA7 cell line done for 6 hr with compound (85 uM) in trypan blue exclusion dye test", "procedure,_shortened": "as §1"}, "[5]": {"assay": "Percentage survived cells of LA7 cell line done for 6 hr with compound (8.5 uM) in trypan blue exclusion dye test", "procedure,_shortened": "as §1"}}, "data": [{"molecule": "CCCCCCCCCCCCCCCC[N+](C)(C)CCOC.[Br-]", "values": [{"measurement": "Survival", "setting": "[1]", "result": 100, "unit": "%"}, {"measurement": "Survival", "setting": "[2]", "result": 50, "unit": "%"}, {"measurement": "Survival", "setting": "[3]", "result": 100, "unit": "%"}, {"measurement": "Survival", "setting": "[4]", "result": 80, "unit": "%"}, {"measurement": "Survival", "setting": "[5]", "result": 100, "unit": "%"}]}, {"molecule": "CCCCCCCCCCCCCCCC[N+](C)(C)CCCC[N+](C)(C)CCCCCCCCCCCCCCCC.[Br-].[Br-]", "note": "[CATIONIC AMPHIPHILE]", "values": [{"measurement": "Survival", "setting": "[1]", "result": 100, "unit": "%"}, {"measurement": "Survival", "setting": "[2]", "result": 50, "unit": "%"}, {"measurement": "Survival", "setting": "[3]", "result": 100, "unit": "%"}, {"measurement": "Survival", "setting": "[4]", "result": 80, "unit": "%"}, {"measurement": "Survival", "setting": "[5]", "result": 100, "unit": "%"}]}, {"molecule": "CCCCCCCCCCCCCCCC[N+](C)(C)C[C@@H](OC)[C@@H](C[N+](C)(C)CCCCCCCCCCCCCCCC)OC.[Br-].[Br-]", "note": "[CATIONIC AMPHIPHILE]", "values": [{"measurement": "Survival", "setting": "[5]", "result": 100, "unit": "%"}]}, {"molecule": "CCCCCCCCCCCCCCCC[N+](C)(C)C[C@H](OC)[C@@H](C[N+](C)(C)CCCCCCCCCCCCCCCC)OC.[Br-].[Br-]", "note": "[CATIONIC AMPHIPHILE]", "values": [{"measurement": "Survival", "setting": "[1]", "result": 30, "unit": "%"}, {"measurement": "Survival", "setting": "[3]", "result": 80, "unit": "%"}, {"measurement": "Survival", "setting": "[5]", "result": 100, "unit": "%"}]}, {"molecule": "CCCCCCCCCCCCCCCC[N+](C)(C)C[C@H](OC)[C@H](C[N+](C)(C)CCCCCCCCCCCCCCCC)OC.[Br-].[Br-]", "note": "[CATIONIC AMPHIPHILE]", "values": [{"measurement": "Survival", "setting": "[1]", "result": 10, "unit": "%"}, {"measurement": "Survival", "setting": "[3]", "result": 90, "unit": "%"}, {"measurement": "Survival", "setting": "[5]", "result": 100, "unit": "%"}]}]}
